In ChEMBL document CHEMBL4368938, “Design, synthesis and biological evaluation of inhibitors of cathepsin K on dedifferentiated chondrocytes” (Bioorg Med Chem, 2019):
Active and inactive are the calls of the source. The rule behind the calls is not given here.

Tests used:
[1] = biological target: 72 kDa type IV collagenase (Mus musculus) (UniProt P33434); test: Inhibition of MMP2 in mouse Primary chondrocytes derived after 2 passages at 1 uM after 24 hrs by Coomassie blue staining-based zymography assay; format: cell-based
Chain of 72 kDa type IV collagenase (Mus musculus) (P33434 whole entry): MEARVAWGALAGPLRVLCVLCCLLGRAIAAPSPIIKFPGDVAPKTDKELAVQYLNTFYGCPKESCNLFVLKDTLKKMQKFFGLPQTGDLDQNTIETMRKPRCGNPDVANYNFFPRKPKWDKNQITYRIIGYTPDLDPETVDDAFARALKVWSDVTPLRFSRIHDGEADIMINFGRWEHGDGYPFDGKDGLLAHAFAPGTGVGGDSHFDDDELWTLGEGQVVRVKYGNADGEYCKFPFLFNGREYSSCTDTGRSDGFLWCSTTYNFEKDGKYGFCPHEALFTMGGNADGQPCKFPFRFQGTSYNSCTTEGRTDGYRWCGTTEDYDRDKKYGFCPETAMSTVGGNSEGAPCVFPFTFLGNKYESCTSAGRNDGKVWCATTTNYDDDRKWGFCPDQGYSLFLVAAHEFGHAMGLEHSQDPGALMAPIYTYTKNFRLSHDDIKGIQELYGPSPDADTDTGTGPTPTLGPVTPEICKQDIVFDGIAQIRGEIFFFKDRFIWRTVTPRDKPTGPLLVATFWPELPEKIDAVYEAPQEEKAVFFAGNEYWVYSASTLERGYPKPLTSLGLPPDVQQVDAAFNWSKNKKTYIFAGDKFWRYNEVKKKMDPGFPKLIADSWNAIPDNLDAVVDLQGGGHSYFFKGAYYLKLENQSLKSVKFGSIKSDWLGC
Method in brief: (§1)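 Gelatin zymography of extracellular medium from primary mouse chondrocytes. Medium collected in pH 7.5 Tris/EGTA/Triton extraction buffer, and equal protein run on 8% SDS gels with 1.2 mg/mL gelatin. Renatured in Tris/20% glycerol (2 × 45 min), then pH 7.4 Tris/NaCl/5 mM CaCl2 buffer. After 30 min, fresh buffer with 0.1% DMSO ± inhibitor for 24 h at 37 °C. Coomassie stained; clear bands scored. Triplicate.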

[2] = biological target: T1, Cathepsin K (Mus musculus) (UniProt P55097); test: Inhibition of cathepsin K in mouse Primary chondrocytes derived after 2 passages at 0.1 to 1 uM using Z-GPR-4MbetaNA as substrate by fluorescence assay relative to control; format: cell-based
T1 sequence (whole entry): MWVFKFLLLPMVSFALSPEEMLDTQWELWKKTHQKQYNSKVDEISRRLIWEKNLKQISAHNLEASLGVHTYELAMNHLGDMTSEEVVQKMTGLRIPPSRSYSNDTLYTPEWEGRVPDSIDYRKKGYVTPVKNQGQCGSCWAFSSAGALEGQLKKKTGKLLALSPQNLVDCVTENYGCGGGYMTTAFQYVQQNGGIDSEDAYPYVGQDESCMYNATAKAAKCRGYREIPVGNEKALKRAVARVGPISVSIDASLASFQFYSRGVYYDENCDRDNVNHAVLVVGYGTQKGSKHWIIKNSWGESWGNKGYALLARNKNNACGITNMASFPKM
Method in brief: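 Lysates of passaged primary chondrocytes in zymography extraction buffer. Incubated with Z-GPR-4MβNA (1 mg/mL), and released 4MβNA captured with 10 μM 5-nitrosalicylaldehyde. Fluorescence read at ex 488/em 525 nm, at least three reads per condition. Activity taken as (control − sample fluorescence) normalized to Bradford protein. Three independent experiments in triplicate.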

[3] = biological target: T1, Cathepsin K (Mus musculus); test: Inhibition of cathepsin K in mouse Primary chondrocytes derived after 2 passages at 1 uM after 24 hrs by Coomassie blue staining-based zymography assay; format: cell-based
Method in brief: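 Chondrocyte lysates in pH 7.5 extraction buffer. Equal protein resolved on 12% SDS gels containing 2 mg/mL gelatin. Renatured in Tris/glycerol, then developed in pH 6.0 100 mM sodium phosphate with 1 mM EDTA and 2 mM DTT. After 30 min, buffer exchanged for fresh buffer with 0.1% DMSO ± inhibitor for 24 h at 37 °C. Coomassie stain and destain; lysis zones indicate activity.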

[4] = biological target: Matrix metalloproteinase-9 (Mus musculus) (UniProt P41245); test: Inhibition of MMP9 in mouse Primary chondrocytes derived after 2 passages at 1 uM after 24 hrs by Coomassie blue staining-based zymography assay; format: cell-based; method in brief: as §1
Chain of Matrix metalloproteinase-9 (Mus musculus) (P41245 whole entry): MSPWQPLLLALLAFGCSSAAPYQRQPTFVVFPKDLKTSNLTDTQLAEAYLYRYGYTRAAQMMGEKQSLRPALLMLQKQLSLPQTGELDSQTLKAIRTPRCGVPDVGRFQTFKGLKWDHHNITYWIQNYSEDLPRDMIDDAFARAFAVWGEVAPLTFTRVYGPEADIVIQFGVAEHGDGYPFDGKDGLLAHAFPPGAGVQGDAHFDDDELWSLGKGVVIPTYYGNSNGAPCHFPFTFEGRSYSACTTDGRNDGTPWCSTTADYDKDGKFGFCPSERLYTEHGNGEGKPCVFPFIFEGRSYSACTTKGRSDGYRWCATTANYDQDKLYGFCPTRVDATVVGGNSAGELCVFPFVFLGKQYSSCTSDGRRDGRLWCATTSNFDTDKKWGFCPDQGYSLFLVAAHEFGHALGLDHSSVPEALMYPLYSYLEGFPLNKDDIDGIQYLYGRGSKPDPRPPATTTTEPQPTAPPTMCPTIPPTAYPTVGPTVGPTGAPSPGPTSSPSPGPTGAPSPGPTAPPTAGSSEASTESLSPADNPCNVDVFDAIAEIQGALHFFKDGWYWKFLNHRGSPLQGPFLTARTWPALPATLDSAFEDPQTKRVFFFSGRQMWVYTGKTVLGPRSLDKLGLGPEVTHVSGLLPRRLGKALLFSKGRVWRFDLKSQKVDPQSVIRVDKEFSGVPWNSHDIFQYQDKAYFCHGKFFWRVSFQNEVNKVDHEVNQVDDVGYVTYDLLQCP

MG-63 = test: Cytotoxicity against human MG63 cells assessed as reduction in cell viability at 0.001 to 5 uM after 3 days by MTT assay; format: cell-based; conditions: mg-63, 72 h
Method in brief: (§2)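 Cells plated at 60000/well (primary chondrocytes from epiphyseal cartilage of 5-6 day-old SWISS mice) or 100 000/well (MG-63, MOVAS cell lines). Grown in DMEM with 10% FBS plus penicillin/streptomycin, with or without inhibitor, for 3 days up to confluence. MTT 0.125 mg/mL final for 4 h, then DMSO solubilization and A570 read. Normalized to 0.1% DMSO control as 100%. Three sample pools, each in triplicate (n = 9).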

[5] = Cytotoxicity against mouse MOVAS1 cells assessed as reduction in cell viability at 0.001 to 5 uM after 3 days by MTT assay; format: cell-based; conditions: 72 h; method in brief: as §2
Mus musculus [6] = species: Mus musculus; test: Inhibition of aggrecanase in mouse Primary chondrocytes derived after 2 passages assessed as effect on measuring sGAG content at 1 uM by Alcian blue staining-based assay; format: cell-based
Method in brief: (§3)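 Passaged primary chondrocytes cultured ± inhibitor. Washed in PBS, fixed in 4% formaldehyde for 30 min at RT, then stained 30 min with 1% Alcian blue in 0.1 N HCl. Dye extracted with 33% isopropanol in 4.0 mol/L GnCl and A595 measured. Three independent experiments in triplicate.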

Cathepsin S = Cathepsin S (Homo sapiens, UniProt P25774); test: Inhibition of recombinant human cathepsin S expressed in Escherichia coli
Chain of Cathepsin S (P25774 whole entry): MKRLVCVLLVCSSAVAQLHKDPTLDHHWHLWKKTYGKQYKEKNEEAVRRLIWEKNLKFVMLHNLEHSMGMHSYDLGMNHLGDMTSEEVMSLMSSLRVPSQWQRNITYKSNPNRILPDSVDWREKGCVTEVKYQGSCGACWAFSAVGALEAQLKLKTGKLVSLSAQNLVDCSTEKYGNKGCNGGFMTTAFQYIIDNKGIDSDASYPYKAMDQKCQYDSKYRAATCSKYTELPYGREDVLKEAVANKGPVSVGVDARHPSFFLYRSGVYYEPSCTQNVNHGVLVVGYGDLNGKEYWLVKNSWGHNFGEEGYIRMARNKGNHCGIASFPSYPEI

Procathepsin L = Procathepsin L (Homo sapiens, UniProt P07711); test: Inhibition of human liver cathepsin L
Chain of Procathepsin L (P07711 whole entry): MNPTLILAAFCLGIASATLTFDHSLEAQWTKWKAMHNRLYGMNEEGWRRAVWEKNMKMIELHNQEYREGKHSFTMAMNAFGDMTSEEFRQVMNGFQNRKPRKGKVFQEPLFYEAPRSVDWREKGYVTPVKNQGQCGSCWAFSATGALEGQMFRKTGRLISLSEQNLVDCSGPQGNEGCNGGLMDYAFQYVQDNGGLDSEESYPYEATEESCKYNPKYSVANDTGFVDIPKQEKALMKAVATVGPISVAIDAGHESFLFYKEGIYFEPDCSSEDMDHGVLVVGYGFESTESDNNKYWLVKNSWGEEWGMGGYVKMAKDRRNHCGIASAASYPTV

Mus musculus [7] = species: Mus musculus; test: Inhibition of aggrecanase in mouse Primary chondrocytes derived after 0 passages assessed as effect on measuring sGAG content at 1 uM by Alcian blue staining-based assay; format: cell-based
[8] = Cytotoxicity against mouse Primary chondrocytes assessed as reduction in cell viability at 0.001 to 5 uM after 3 days by MTT assay; conditions: 72 h; method in brief: as §2
Mus musculus [9] = species: Mus musculus; test: Inhibition of aggrecanase in mouse Primary chondrocytes derived after 1 passages assessed as effect on measuring sGAG content at 1 uM by Alcian blue staining-based assay; format: cell-based; method in brief: as §3
Cathepsin K = biological target: T2, Cathepsin K (Homo sapiens, UniProt P43235); test: Inhibition of recombinant His-tagged human cathepsin K expressed in Escherichia coli
T2 sequence (P43235 whole entry): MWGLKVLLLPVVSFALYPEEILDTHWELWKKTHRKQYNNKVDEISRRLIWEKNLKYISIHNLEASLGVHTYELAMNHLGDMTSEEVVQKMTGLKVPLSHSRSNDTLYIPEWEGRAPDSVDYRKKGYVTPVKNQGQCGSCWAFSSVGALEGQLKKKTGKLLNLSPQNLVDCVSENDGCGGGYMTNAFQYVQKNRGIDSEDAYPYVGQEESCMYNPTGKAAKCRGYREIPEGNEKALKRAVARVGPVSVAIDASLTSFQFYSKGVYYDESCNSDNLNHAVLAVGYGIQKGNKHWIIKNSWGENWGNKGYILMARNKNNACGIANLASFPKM

inhibition [1]	inhibition [2] [%]	inhibition [3]	inhibition [4]	inhibition (Mus musculus [6])	IC50 (Cathepsin S) [nM]	Ki (Cathepsin S) [nM]	IC50 (Procathepsin L) [nM]	Ki (Procathepsin L) [nM]	inhibition (Mus musculus [7])	inhibition (Mus musculus [9])	IC50 (Cathepsin K) [nM]	Ki (Cathepsin K) [nM]	Compound	Activity (MG-63)	Activity [5]	Activity [8]
inactive	19 to 30	Active	inactive										CC(C)(F)C[C@H](N[C@@H](c1ccc(-c2ccc(S(C)(=O)=O)cc2)cc1)C(F)(F)F)C(=O)NC1(C#N)CC1			
inactive	30 to 40	Active	inactive	inactive	1020	735	2710	406	inactive	inactive	15	7.21	CC(C)CC(C(=O)N(C)N(C)C#N)c1cccc(-c2ccc(S(C)(=O)=O)cc2)c1 (racemic)	Non-Toxic	Non-Toxic	Non-Toxic
